Screening data (PubChem BioAssay)
OX1R antag-1: human HCRTR1 antagonism. O43613. 330,000 tested, 0.43% active. CHO/OX1R cells, Fluo-8 calcium fluorescence, orexin A. inhibition, % at 5 µM;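 active = inhibition above its plate's threshold, mean inhibition of all tested compounds on the plate plus 3 SD, cut at about 37% in these data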
Target sequence (O43613 whole entry, looked up): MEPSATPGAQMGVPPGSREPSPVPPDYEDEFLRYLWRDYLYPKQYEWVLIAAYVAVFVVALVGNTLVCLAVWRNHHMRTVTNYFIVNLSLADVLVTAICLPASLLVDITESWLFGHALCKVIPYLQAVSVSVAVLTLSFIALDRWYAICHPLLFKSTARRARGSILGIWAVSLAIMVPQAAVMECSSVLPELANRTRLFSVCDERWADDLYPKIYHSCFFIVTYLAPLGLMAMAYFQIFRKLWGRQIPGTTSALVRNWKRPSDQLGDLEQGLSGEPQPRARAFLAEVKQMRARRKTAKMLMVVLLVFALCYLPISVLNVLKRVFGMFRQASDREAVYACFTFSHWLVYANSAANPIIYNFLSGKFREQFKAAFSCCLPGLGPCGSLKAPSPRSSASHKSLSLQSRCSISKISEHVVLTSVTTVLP
CHO parental Ca: counter-screen for OX1R antagonists: effect in parental CHO cells; parental CHO-K1, ATP-induced calcium, Fluo-8 fluorescence; inhibition, % at 5.6 µM; 330,000 tested, 0.63% active; AID 463079;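 active = inhibition above that plate's mean sample inhibition plus 3 SD, cut at about 26% in these data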
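Material: parental CHO cells / Compound: single nominal dose of 5.6 µM per compound / Signal: Fluo-8 fluorescence / Replicates: singlicate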
TAAR1 antagonist: antagonists of human TAAR1; Q96RJ0; CHO RD-HGA16 TAAR1, Fluo-8 calcium fluorescence, antagonist; inhibition, % at 3 µM; 360,000 tested, 1.5% active; AID 624466;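 active = inhibition above a per-plate cutoff, the mean inhibition of test compounds on that plate plus 3 SD, cut at about 49% in these data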
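Test system: hTAAR1-expressing CHO RD-HGA16 cells, Gα16-coupled; Probe or stimulus: EC80 β-phenethylamine stimulus; Compound dosing: single nominal final test compound concentration of 3 µM; Timing: 140 s kinetic read after compound, 140 s after agonist; Signal: Fluo-8 calcium-sensitive fluorescence; Measure: % inhibition of agonist calcium response; Controls: DMSO and EC80 PEA controls.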
TAAR1 agonist: human TAAR1 agonism; 360,000 tested, 0.99% active; CHO RD-HGA16 TAAR1, Fluo-8 calcium fluorescence; vehicle wells 0%, saturating PEA agonist 100%; AID 624467; activation, % at 3 µM; Q96RJ0;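 active = activation above the mean activation of all test compounds in the run plus 3 SD, cut at about 38% in these data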
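System: CHO-derived RD-HGA16 cells with stable Gα16 and human TAAR1 / Times: 17-24 h plating, Fluo-8 75 min 37 °C, 30 min RT / Technique: calcium-sensitive Fluo-8 signal, excitation 470-495, emission 515-575 nm / Measure: % activation relative to PEA EC100 response / Benchmarks: DMSO and PEA EC100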
GPR7 antag: human neuropeptides B/W receptor 1 antagonism; inhibition, % at 4.4 µM; P48145; 290,000 tested, 1.1% active; GPR7-expressing cells, fluorescence antagonist assay; in the data active = inhibition above about 16%, passing the limit was not always enough;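 also: cells stimulated with the agonist NPW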
OX1R antag-2: OX1R (human) antagonism; OX1R-expressing cells, FRET antagonist read-out; inhibition, % at 6.6 µM; 330,000 tested, 1.8% active; O43613; in the data active = inhibition mostly above about 38%, no sharp cut-off; inactive = mostly below about 40%
TAAR1 ag confirm: human TAAR1 agonism, confirmed; CHO RD-HGA16 TAAR1, Fluo-8 calcium fluorescence; scaled: DMSO 0%, maximal phenethylamine 100%; activation, % at 3 µM; 2,400 tested, 82% active; AID 651783; shares compounds with TAAR1 agonist;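 active = activation above a cutoff set at the run's mean compound activation plus 3 SD, cut at about 39% in these data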
Ga16 nonsel ag: counter-screen for TAAR1 agonists: nonselective agonists in parental cells; CHO-Ga16 parental, Fluo-8 calcium fluorescence; normalized to maximal ATP response, DMSO zero; shares compounds with TAAR1 agonist; 2,400 tested, 50% active; AID 651787; activation, % at 3 µM;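 active = activation above the run cutoff, the mean activation over all tested wells plus 3 SD, cut at about 12% in these data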
TAAR1 desensitize: counter-screen for human TAAR1 agonists: agonists that desensitize TAAR1; shares compounds with TAAR1 agonist; CHO RD-HGA16 hTAAR1, Fluo-8 calcium, beta-PEA response inhibition; inhibition, % at 3 µM; 2,400 tested, 46% active; AID 651951;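 active = inhibition above the run cutoff, the mean inhibition of all test compounds plus 3 SD, cut at about 49% in these data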;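 also: beta-PEA stimulus applied at its EC80; loss of beta-PEA calcium signal after compound pretreatment read as receptor desensitization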
Ga16 nonsel ant: counter-screen for TAAR1 agonists: nonselective Ga16 antagonists | shares compounds with TAAR1 agonist | CHO-Ga16 ATP-induced calcium, Fluo-8 fluorescence | inhibition, % at 3 µM | 2,400 tested, 39% active | AID 651952;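 active = inhibition above the plate's mean compound inhibition plus 3 SD, computed per plate, cut at about 22% in these data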
A number is an active result; – = inactive; · = not tested or not shown. This is a sample that favours compounds with a hit; in the whole collection about 4.5% have one here.

SMILES	OX1R antag-1	CHO parental Ca	TAAR1 antagonist	TAAR1 agonist	GPR7 antag	OX1R antag-2	TAAR1 ag confirm	Ga16 nonsel ag	TAAR1 desensitize	Ga16 nonsel ant
CC1CN(C(NC(=O)C(C)(C)C)C(Cl)(Cl)Cl)CC(C)O1 (stereo not drawn)	–	–	–	65	–	–	85	–	–	–
C=CC[C@]12C[C@@]3(O[C@H](c4ccc(C(F)(F)F)cc4)N=C3C[C@H](c3ccc(OC)cc3)[C@H]1C)N(Cc1ccncc1)C2=O	·	·	–	–	·	·	·	·	·	·
CC(=O)Nc1sc(/C(C#N)=C/c2ccc(Cl)c(Cl)c2)nc1-c1ccc(C)cc1	·	·	81	68	–	·	42	56	76	67
CC(C)N(C)c1ncnc2c1ncn2[C@H]1CN(CCc2ccccc2)C[C@@H](CO)O1	·	·	–	48	·	·	63	–	–	–
COc1ccc(C)cc1-n1nnnc1SCc1nc(N)nc(N(C)C)n1	·	·	–	–	·	·	·	·	·	·
CC(C)CC(N)c1csc(NC(=O)C(c2ccccc2)c2ccccc2)n1 (stereo not drawn)	·	·	66	75	·	·	75	34	73	50
Cc1ccc(S(=O)(=O)N(C)C[C@H]2OCc3cn(nn3)CCCC(=O)N([C@H](C)CO)C[C@@H]2C)cc1	·	·	–	–	·	·	·	·	·	·
O=C(CCN1Cc2ccccc2C1)c1ccc2c(c1)OCCO2	–	–	–	38	–	–	68	–	–	–
CCn1c(=O)cc(OCC(=O)Nc2ccc3c(c2)OCCO3)c2ccccc21	–	–	–	–	–	–	·	·	·	·
O=C(c1ncc[nH]1)c1ccccc1C(=O)N1CCOCC1	–	–	–	–	–	–	·	·	·	·
CCOC(=O)C1=CCN(S(=O)(=O)c2ccc(Br)cc2)C1c1cccc(F)c1 (stereo not drawn)	·	·	–	–	·	·	·	·	·	·
COc1ccc(C(=O)N/C(=C\c2cn(S(=O)(=O)N(C)C)c3ccccc23)C(=O)NCCN2CCOCC2)cc1	–	–	–	–	–	–	·	·	·	·
NC(COCc1ccccc1)c1csc(NC(=O)Nc2cccc(Cl)c2)n1 (stereo not drawn)	·	·	–	58	·	·	51	22	–	41
NC(Cc1ccc(C(F)(F)F)cc1)c1csc(Nc2cc(Oc3ccccc3)ncn2)n1 (stereo not drawn)	·	·	–	48	·	·	38	21	–	38
Cc1ccc(S(=O)(=O)N2CCOCC2)cc1NC(=O)COC(=O)CNC(=O)c1ccccc1	–	–	–	–	–	–	·	·	·	·
COc1ccc(CC(N)c2csc(Nc3ccc(C(=O)c4ccccc4)cc3)n2)cc1 (stereo not drawn)	·	·	–	51	·	·	39	27	–	38
NC(Cc1ccc(C(F)(F)F)cc1)c1csc(Nc2nncc3ccccc23)n1 (stereo not drawn)	·	·	–	55	·	·	140	58	106	69
CCN1C(=O)[C@H]2[C@H]3CN=C(SCc4ccc(C)cc4)N3[C@@](Cc3ccccc3)(C(=O)OC)[C@H]2C1=O	–	–	–	–	·	–	·	·	·	·
OC[C@@H]1CN(CCc2ccccc2)C[C@H](n2cnc3c(NCc4ccc(F)cc4)ncnc32)O1	·	·	–	66	·	·	75	–	–	–
COC(=O)C1=C(C)N(Cc2cccc(C(F)(F)F)c2)C(=NCc2cc(OC)c(OC)c(OC)c2)NC1c1ccccc1 (stereo not drawn)	·	·	–	44	·	·	–	–	–	–
Cc1ccccc1OCC(=O)N1CCc2ccccc2C1	–	–	–	42	–	–	88	–	–	–
CCOC(=O)c1c(NS(=O)(=O)c2cccc(OC)c2)sc2c1CCC2	–	–	–	55	–	–	64	54	–	26
CC1CC(C)CN(C(=O)Nc2ccccc2F)C1 (stereo not drawn)	–	–	–	–	–	–	·	·	·	·
O=C(Cc1ccccc1)Nc1nc2ccccc2[nH]1	–	–	–	–	–	–	·	·	·	·
O=C(Nc1nc2c(s1)CN(Cc1ccccc1)CC2)C1CCC1	–	–	–	–	–	–	·	·	·	·
O=C(Nc1ccccc1)Nc1ccc2ncoc2c1	–	–	–	59	–	–	88	–	61	–
Clc1cccc2c3c([nH]c12)CCNC3	–	–	–	60	–	–	87	–	66	–
Cc1cc(/C=N/Nc2ncnc(N)c2[N+](=O)[O-])c(C)n1-c1ccccc1	–	–	–	73	–	51	120	49	83	–
O=C1NN=C2CCCCCCCCCCC12 (stereo not drawn)	·	·	–	–	·	·	·	·	·	·
O=C(C[C@@H]1C=C[C@H](NC(=O)Cc2ccccn2)[C@@H](CO)O1)NCCc1ccccc1	·	·	·	·	·	·	·	–	·	–
